Tests used:
Human alphaherpesvirus 2 = assay: Antiviral activity against HSV2 G infected in HEL cells assessed as inhibition of virus-induced cytopathicity; format: functional, organism-based; details: Human alphaherpesvirus 2, strain G
In short: (§1)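 Confluent human embryonic lung fibroblast monolayers inoculated with 100 CCID50 virus. After 1–2 h adsorption, residual virus was removed and cultures were incubated with varying compound concentrations. Cytopathicity was scored once untreated infected controls reached full cytopathicity.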

[1] = test system: Human immunodeficiency virus 2; assay: Antiviral activity against HIV2 ROD infected in human CEM cells assessed as inhibition of virus-induced cytopathicity after 4 days; format: functional, organism-based; details: Human immunodeficiency virus 2, ISOLATE ROD, CCRF-CEM, 96 h
In short: (§2)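 Human CEM cells (~3 × 10^5 cells/mL) infected with 100 CCID50 per mL of HIV-1(IIIB) or HIV-2(ROD), then seeded into wells holding compound dilutions. Incubated 4 days at 37°C. Giant cell formation was scored microscopically.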

Human alphaherpesvirus 1 [2] = assay: Antiviral activity against acyclovir […]-resistant thymidine kinase-deficient HSV1 KOS infected in HEL cells assessed as inhibition of virus-induced cytopathicity; format: functional, organism-based; details: Human alphaherpesvirus 1, KOS; in short: as §1
Human alphaherpesvirus 1 [3] = assay: Antiviral activity against HSV1 KOS infected in HEL cells assessed as inhibition of virus-induced cytopathicity; format: functional, organism-based; details: Human alphaherpesvirus 1, KOS; in short: as §1
[4] = Cytotoxicity against HEL cells assessed as concentration required to cause alteration in cell alteration by microscopically; format: cell-based; details: human
CCRF-CEM = assay: Cytotoxicity against human CEM cells assessed as decrease in cell viability; format: cell-based
HEL = assay: Cytotoxicity against HEL cells assessed as inhibition of cell proliferation; format: cell-based; details: Homo sapiens
[5] = test system: Human immunodeficiency virus 1; assay: Antiviral activity against HIV1 3B/Lai infected in human CEM cells assessed as inhibition of virus-induced cytopathicity after 4 days; format: functional, organism-based; details: Human immunodeficiency virus 1, 3B/Lai, CCRF-CEM, 96 h; in short: as §2
[6] = test system: Human immunodeficiency virus 1; assay: Antiviral activity against HIV1 3B/Lai infected in human MT4 cells assessed as suppression of p24 production after 3 days; format: functional, organism-based; details: Human immunodeficiency virus 1, 3B/Lai, MT4, 72 h
In short: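 MT-4 cells (1 × 10^4 cells/mL) in fresh medium infected with X4LAI.04 stock, 10 μL (0.7 ng p24) per mL of cell suspension. Mixed with medium carrying compound dilutions and kept at 37°C. After 3 days, p24 was measured in culture supernatants.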

MT4 [7] = assay: Cytotoxicity against human MT4 cells assessed as decrease in cell viability; format: cell-based
In short: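 MT-4 viability was measured by automated propidium iodide-based cell counting, enumerating total and dead cells in untreated and compound-treated cultures.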

MT4 [8] = assay: Cytotoxicity against human MT4 cells assessed as inhibition of cell proliferation; format: cell-based

| Compound | EC50 (Human alphaherpesvirus 2) | EC50 [1] | EC50 (Human alphaherpesvirus 1 [2]) | EC50 (Human alphaherpesvirus 1 [3]) | MCC [4] | IC50 (CCRF-CEM) | IC50 (HEL) | EC50 [5] | EC50 [6] | IC50 (MT4 [7]) | CC50 (MT4 [8]) |
| --- | --- | --- | --- | --- | --- | --- | --- | --- | --- | --- | --- |
| C[C@@H](NP(=O)(OCCOCn1cnc2c(=O)[nH]c(N)nc21)Oc1ccccc1)C(=O)OCc1ccccc1 (some centres not stated) | 1.4 µM | > 250 µM | 23 µM | 2 µM | > 100 µM | ≥ 250 µM | – | – | – | – | – |
| Nc1nc2c(ncn2COCCOP(=O)(Oc2ccccc2)N2CCC[C@H]2C(=O)OCc2ccccc2)c(=O)[nH]1 (some centres not stated) | > 100 µM | > 20 µM | > 100 µM | > 100 µM | > 100 µM | > 100 µM | > 100 µM | > 20 µM | – | – | – |
| CCOC(=O)[C@H](C)NP(=O)(OCCOCn1cnc2c(=O)[nH]c(N)nc21)Oc1cccc2ccccc12 (some centres not stated) | 9.5 µM | 42 µM | 32 µM | 32 µM | > 150 µM | 32 µM | > 100 µM | 12 µM | 1.7 µM | 12 µM | > 150 µM |
| CC(C)[C@H](NP(=O)(OCCOCn1cnc2c(=O)[nH]c(N)nc21)Oc1ccccc1)C(=O)OCc1ccccc1 (some centres not stated) | 0.85 µM | > 50 µM | 7.5 µM | 2 µM | > 100 µM | ≥ 100 µM | – | > 50 µM | – | – | – |
| CCOC(=O)[C@@H](NP(=O)(OCCOCn1cnc2c(=O)[nH]c(N)nc21)Oc1cccc2ccccc12)C(C)C (some centres not stated) | 32 µM | > 100 µM | 42 µM | 51 µM | > 100 µM | > 100 µM | – | > 100 µM | – | – | – |
| C[C@H](NP(=O)(OCCOCn1cnc2c(=O)[nH]c(N)nc21)Oc1cccc2ccccc12)C(=O)OC(C)(C)C (some centres not stated) | 50 µM | > 100 µM | > 100 µM | > 100 µM | > 50 µM | > 100 µM | > 100 µM | > 100 µM | > 150 µM | > 150 µM | > 150 µM |
| CC(C)OC(=O)[C@H](C)NP(=O)(OCCOCn1cnc2c(=O)[nH]c(N)nc21)Oc1cccc2ccccc12 (some centres not stated) | 10 µM | 12 µM | ≥ 45 µM | 15 µM | > 50 µM | 36 µM | > 100 µM | 6.2 µM | 5.4 µM | 72.5 µM | > 150 µM |
| COC(=O)[C@H](NP(=O)(OCCOCn1cnc2c(=O)[nH]c(N)nc21)Oc1cccc2ccccc12)C(C)C (some centres not stated) | > 100 µM | > 100 µM | > 100 µM | > 100 µM | > 100 µM | > 100 µM | – | > 100 µM | – | – | – |
| C[C@H](NP(=O)(OCCOCn1cnc2c(=O)[nH]c(N)nc21)Oc1ccc(F)cc1)C(=O)OCc1ccccc1 (some centres not stated) | 0.5 µM | > 20 µM | 1.5 µM | 0.9 µM | > 100 µM | 76 µM | – | – | – | – | – |
| CC[C@H](C)[C@H](NP(=O)(OCCOCn1cnc2c(=O)[nH]c(N)nc21)Oc1ccccc1)C(=O)OCc1ccccc1 (some centres not stated) | 1.1 µM | > 20 µM | 1.4 µM | 1.1 µM | > 100 µM | – | – | > 20 µM | – | – | – |
| Nc1nc2c(ncn2COCCOP(=O)(NCC(=O)OCc2ccccc2)Oc2ccccc2)c(=O)[nH]1 (configuration not stated) | 0.8 µM | > 100 µM | 9 µM | 3 µM | > 100 µM | > 100 µM | – | > 100 µM | – | – | – |
| CC(C)(NP(=O)(OCCOCn1cnc2c(=O)[nH]c(N)nc21)Oc1ccccc1)C(=O)OCc1ccccc1 (configuration not stated) | 0.8 µM | > 100 µM | 5.5 µM | 1.4 µM | > 100 µM | > 100 µM | – | – | 7 µM | > 150 µM | > 150 µM |
| CC(C)C[C@H](NP(=O)(OCCOCn1cnc2c(=O)[nH]c(N)nc21)Oc1ccccc1)C(=O)OCc1ccccc1 (some centres not stated) | 0.7 µM | > 20 µM | 1.4 µM | 0.8 µM | > 100 µM | > 20 µM | – | > 20 µM | 0.8 µM | > 150 µM | 17 µM |
| Nc1nc2c(ncn2COCCO)c(=O)[nH]1 [ACYCLOVIR] | – | > 250 µM | – | – | > 100 µM | > 250 µM | – | > 250 µM | – | > 250 µM | > 250 µM |

From ChEMBL document CHEMBL1153518 (J Med Chem, 2009)
